Laboratory results from ChEMBL document CHEMBL1150264, “Design and microwave-assisted synthesis of novel macrocyclic peptides active at melanocortin receptors: discovery of potent and selective hMC5R receptor antagonists” (J Med Chem, 2008).
Active and inactive are the calls of the source. The calls are words filed in the database; no cut-off is given here.

How the values were obtained:
[1] = target: T1, Melanocyte-stimulating hormone receptor (Homo sapiens, UniProt Q01726); assay: Displacement of [125I]-[Nle4, D-Phe7]alpha-MSH from human melanocortin 1 receptor expressed in HEK293 cells at 10 uM; assay type: cell-based
Target sequence in this assay (Q01726 whole entry, looked up): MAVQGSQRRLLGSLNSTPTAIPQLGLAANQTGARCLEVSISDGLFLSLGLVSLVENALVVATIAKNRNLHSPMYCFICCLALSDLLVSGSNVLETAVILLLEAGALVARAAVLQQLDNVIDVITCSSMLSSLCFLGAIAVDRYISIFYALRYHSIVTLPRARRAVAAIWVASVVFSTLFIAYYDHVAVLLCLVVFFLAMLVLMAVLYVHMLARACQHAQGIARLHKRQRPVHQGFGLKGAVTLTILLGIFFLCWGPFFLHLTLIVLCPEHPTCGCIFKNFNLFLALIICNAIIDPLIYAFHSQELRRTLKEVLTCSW

[2] = target: T1, Melanocyte-stimulating hormone receptor; assay: Agonist activity at human melanocortin 1 receptor expressed in HEK293 cells assessed as cAMP accumulation at 10 uM; assay type: functional, cell-based
Procedure, shortened: (§1)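 cAMP accumulation assay in stably transfected HEK293 cells: 0.5 mM IBMX preincubation, 3 min ligand exposure at 37 °C, [3H]cAMP/PKA binding read-out against a standard curve. The cAMP produced at 10 μM ligand is expressed as percent of that produced by 10 μM MT-II (% max effect).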
Target sequence in this assay (Q01726 whole entry, looked up): as above

[3] = target: T1, Melanocyte-stimulating hormone receptor; assay: Agonist activity at human melanocortin 1 receptor expressed in HEK293 cells assessed as cAMP accumulation at 10 uM realtive to MT2; assay type: functional, cell-based; procedure, shortened: as §1
Target sequence in this assay (Q01726 whole entry, looked up): as above

[4] = target: T2, Melanocortin receptor 3 (Homo sapiens, UniProt P41968); assay: Displacement of [125I]-[Nle4, D-Phe7]alpha-MSH from human melanocortin 3 receptor expressed in HEK293 cells at 10 uM; assay type: cell-based
[5] = target: T2, Melanocortin receptor 3; assay: Agonist activity at human melanocortin 3 receptor expressed in HEK293 cells assessed as cAMP accumulation at 10 uM; assay type: functional, cell-based; procedure, shortened: as §1
[6] = target: T2, Melanocortin receptor 3; assay: Agonist activity at human melanocortin 3 receptor expressed in HEK293 cells assessed as cAMP accumulation at 10 uM realtive to MT2; assay type: functional, cell-based; procedure, shortened: as §1
[7] = target: T3, Melanocortin receptor 4 (Homo sapiens, UniProt P32245); assay: Displacement of [125I]-[Nle4, D-Phe7]alpha-MSH from human melanocortin 4 receptor expressed in HEK293 cells at 10 uM; assay type: cell-based
[8] = target: T3, Melanocortin receptor 4; assay: Agonist activity at human melanocortin 4 receptor expressed in HEK293 cells assessed as cAMP accumulation at 10 uM; assay type: functional, cell-based; procedure, shortened: as §1
[9] = target: T3, Melanocortin receptor 4; assay: Agonist activity at human melanocortin 4 receptor expressed in HEK293 cells assessed as cAMP accumulation at 10 uM realtive to MT2; assay type: functional, cell-based; procedure, shortened: as §1
[10] = target: T4, Melanocortin receptor 5 (Homo sapiens, UniProt P33032); assay: Displacement of [125I]-[Nle4, D-Phe7]alpha-MSH from human melanocortin 5 receptor expressed in HEK293 cells at 10 uM; assay type: cell-based
[11] = target: T4, Melanocortin receptor 5; assay: Agonist activity at human melanocortin 5 receptor expressed in HEK293 cells assessed as cAMP accumulation at 10 uM; assay type: functional, cell-based; procedure, shortened: as §1
[12] = target: T4, Melanocortin receptor 5; assay: Agonist activity at human melanocortin 5 receptor expressed in HEK293 cells assessed as cAMP accumulation at 10 uM realtive to MT2; assay type: functional, cell-based; procedure, shortened: as §1
[13] = target: T1, Melanocyte-stimulating hormone receptor; assay: Displacement of [125I]-[Nle4, D-Phe7]alpha-MSH from human melanocortin 1 receptor expressed in HEK293 cells; assay type: cell-based
Procedure, shortened: (§2)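 Whole HEK293 cells stably expressing each hMCR, seeded 48 h before assay (50000 cells/well), washed in MEM with 25 mM bicarbonate. Cells incubated 40 min at 37 °C with unlabeled peptide plus [125I]-NDP-α-MSH (33.06 pM, 20000 cpm/well) in MEM, 25 mM HEPES pH 7.4, 0.2% BSA, 1 mM 1,10-phenanthroline, leupeptin, bacitracin. Cells washed, lysed with NaOH/Triton X-100, and gamma-counted. IC50 by nonlinear fit, two experiments in triplicate […].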
Target sequence in this assay (Q01726 whole entry): as the sequence (Q01726 whole entry, looked up) above

[14] = target: T1, Melanocyte-stimulating hormone receptor; assay: Agonist activity at human melanocortin 1 receptor expressed in HEK293 cells assessed as cAMP accumulation; assay type: functional, cell-based
Procedure, shortened: (§3)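 Stably transfected HEK293 cells seeded 48 h before assay (50000 cells/well), rinsed, preincubated 1 min at 37 °C in Earle's balanced salt solution with 0.5 mM IBMX, then given peptide at varying concentrations for 3 min at 37 °C. Stopped with ice-cold Tris/EDTA and boiling 7 min. cAMP measured by [3H]cAMP competition for PKA against a standard curve. EC50 by nonlinear least-squares fit, mean of two experiments in triplicate.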
Target sequence in this assay (Q01726 whole entry): as the sequence (Q01726 whole entry, looked up) above

[15] = target: T2, Melanocortin receptor 3; assay: Displacement of [125I]-[Nle4, D-Phe7]alpha-MSH from human melanocortin 3 receptor expressed in HEK293 cells; assay type: cell-based; procedure, shortened: as §2
[16] = target: T2, Melanocortin receptor 3; assay: Agonist activity at human melanocortin 3 receptor expressed in HEK293 cells assessed as cAMP accumulation; assay type: functional, cell-based; procedure, shortened: as §3
[17] = target: T4, Melanocortin receptor 5; assay: Displacement of [125I]-[Nle4, D-Phe7]alpha-MSH from human melanocortin 5 receptor expressed in HEK293 cells; assay type: cell-based; procedure, shortened: as §2

T4 sequence (P33032 whole entry): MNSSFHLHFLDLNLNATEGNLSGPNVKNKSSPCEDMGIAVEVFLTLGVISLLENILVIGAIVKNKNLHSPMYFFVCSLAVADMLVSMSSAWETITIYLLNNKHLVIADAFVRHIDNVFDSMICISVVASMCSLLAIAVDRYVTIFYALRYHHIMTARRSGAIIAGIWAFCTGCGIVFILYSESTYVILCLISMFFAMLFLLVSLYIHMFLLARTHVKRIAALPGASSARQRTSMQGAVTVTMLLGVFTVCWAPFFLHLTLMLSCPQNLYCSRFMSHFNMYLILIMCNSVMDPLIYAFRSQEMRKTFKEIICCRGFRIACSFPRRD
T3 sequence (P32245 whole entry): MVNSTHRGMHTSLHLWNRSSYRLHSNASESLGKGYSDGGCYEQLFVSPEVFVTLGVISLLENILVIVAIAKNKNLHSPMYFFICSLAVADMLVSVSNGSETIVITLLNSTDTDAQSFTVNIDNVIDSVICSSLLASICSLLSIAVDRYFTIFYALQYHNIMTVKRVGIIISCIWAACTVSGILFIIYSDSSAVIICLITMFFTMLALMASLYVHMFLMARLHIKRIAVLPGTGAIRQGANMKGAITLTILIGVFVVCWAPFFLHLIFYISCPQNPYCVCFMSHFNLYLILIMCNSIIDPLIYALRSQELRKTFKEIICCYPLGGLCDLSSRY
T2 sequence (P41968 whole entry): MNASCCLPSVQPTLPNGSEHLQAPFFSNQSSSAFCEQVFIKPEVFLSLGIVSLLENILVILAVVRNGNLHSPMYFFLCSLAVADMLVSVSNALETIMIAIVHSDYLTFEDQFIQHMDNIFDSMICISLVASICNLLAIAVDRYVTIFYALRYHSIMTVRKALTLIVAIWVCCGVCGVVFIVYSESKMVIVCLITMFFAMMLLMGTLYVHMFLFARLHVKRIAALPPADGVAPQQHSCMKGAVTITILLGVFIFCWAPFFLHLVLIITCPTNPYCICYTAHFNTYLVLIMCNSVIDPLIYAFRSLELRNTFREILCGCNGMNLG

Structure (SMILES) | Activity [1] | Activity [2] | Activity [3] [%] | Activity [4] | Activity [5] | Activity [6] [%] | Activity [7] | Activity [8] | Activity [9] [%] | Activity [10] | Activity [11] | Activity [12] [%] | further results
N=C(N)NCCC[C@@H]1NC(=O)[C@@H](Cc2ccccc2)NC(=O)[C@H]2C[C@@H](O)CN2C(=O)c2cc([N+](=O)[O-])ccc2SC[C@@H](C(N)=O)NC(=O)[C@H](Cc2c[nH]c3ccccc23)NC1=O | inactive | inactive | 0 | inactive | inactive | 0 | inactive | inactive | 0 | inactive | inactive | 0 | –
N=C(N)NCCC[C@@H]1NC(=O)[C@@H](Cc2ccccc2)NC(=O)[C@H]2CCCN2C(=O)c2cc([N+](=O)[O-])ccc2SC[C@@H](C(N)=O)NC(=O)[C@H](Cc2c[nH]c3ccccc23)NC1=O | – | inactive | 0 | inactive | inactive | 0 | inactive | inactive | 0 | inactive | inactive | 0 | IC50 ([13]; hek293): > 1500 nM
N=C(N)NCCC[C@@H]1NC(=O)[C@@H](Cc2ccccc2)NC(=O)[C@H](Cc2cnc[nH]2)NC(=O)c2cc([N+](=O)[O-])ccc2SC[C@@H](C(N)=O)NC(=O)[C@@H](Cc2ccccc2)NC1=O | inactive | inactive | 0 | inactive | inactive | 0 | inactive | inactive | 0 | inactive | inactive | 0 | –
NC(=O)[C@@H]1CSc2ccc([N+](=O)[O-])cc2C(=O)N[C@@H](Cc2cnc[nH]2)C(=O)N[C@@H](Cc2ccc(N)cc2)C(=O)N[C@@H](CCCN=C(N)N)C(=O)N[C@@H](Cc2c[nH]c3ccccc23)C(=O)N1 | – | – | – | – | – | – | – | – | – | – | – | – | IC50 ([13]; hek293): > 10000 nM; EC50 ([14]; hek293): > 1000 nM; IC50 ([15]; hek293): > 1000 nM; EC50 ([16]; hek293): 150 nM
N=C(N)NCCC[C@@H]1NC(=O)[C@@H](Cc2ccccc2)NC(=O)[C@H](Cc2cnc[nH]2)NC(=O)c2cc([N+](=O)[O-])ccc2SC[C@@H](C(N)=O)NC(=O)[C@H](Cc2ccccc2)NC1=O | – | inactive | 0 | inactive | inactive | 0 | inactive | inactive | 0 | inactive | inactive | 0 | IC50 [13]: > 1000 nM
N=C(N)NCCC[C@@H]1NC(=O)[C@H](CCCNC(N)=O)NC(=O)[C@H](Cc2cnc[nH]2)NC(=O)c2cc([N+](=O)[O-])ccc2SC[C@@H](C(N)=O)NC(=O)[C@H](Cc2c[nH]c3ccccc23)NC1=O | inactive | inactive | 0 | inactive | inactive | 0 | inactive | inactive | 0 | inactive | inactive | 0 | –
N=C(N)NCCC[C@@H]1NC(=O)[C@@H](Cc2ccccc2)NC(=O)[C@H](Cc2cnc[nH]2)NC(=O)c2cc([N+](=O)[O-])ccc2SC[C@@H](C(N)=O)NC(=O)[C@@H](Cc2ccc3ccccc3c2)NC1=O | inactive | inactive | 0 | – | – | 75 | inactive | inactive | 0 | inactive | inactive | 0 | –
NC(=O)[C@@H]1CSc2ccc([N+](=O)[O-])cc2C(=O)N[C@@H](Cc2cnc[nH]2)C(=O)N[C@H](Cc2ccc3ccccc3c2)C(=O)N[C@@H](CCCN=C(N)N)C(=O)N[C@@H](Cc2c[nH]c3ccccc23)C(=O)N1 | – | – | – | – | – | – | – | – | – | – | – | – | IC50 [13]: 760 nM; EC50 [14]: > 10000 nM; IC50 [15]: 190 nM; IC50 [17]: 760 nM
NC(=O)[C@@H]1CSc2ccc([N+](=O)[O-])cc2C(=O)N[C@@H](Cc2cnc[nH]2)C(=O)N[C@H](Cc2ccccc2)C(=O)N[C@@H](CCCN=C(N)N)C(=O)N[C@H](Cc2ccc3ccccc3c2)C(=O)N1 | – | – | – | – | – | – | – | – | – | – | – | – | IC50 [15]: > 8000 nM; EC50 [16]: 330 nM
N=C(N)NCCC[C@@H]1NC(=O)[C@@H](Cc2ccccc2)NC(=O)[C@H](Cc2cnc[nH]2)NC(=O)c2cc([N+](=O)[O-])ccc2SC[C@@H](C(N)=O)NC(=O)[C@H](Cc2ccc3ccccc3c2)NC1=O | – | – | 110 | – | – | > 100 | – | inactive | 3 | – | inactive | 0 | –

The next lines start with results.

Activity [1] | Activity [2] | Activity [3] [%] | Activity [4] | Activity [5] | Activity [6] [%] | Activity [7] | Activity [8] | Activity [9] [%] | Activity [10] | Activity [11] | Activity [12] [%] | Structure (SMILES) | further results
inactive | inactive | 0 | – | inactive | 0 | inactive | inactive | 0 | inactive | inactive | 0 | NCCCC[C@@H]1NC(=O)[C@@H](Cc2ccccc2)NC(=O)[C@H](Cc2cnc[nH]2)NC(=O)c2cc([N+](=O)[O-])ccc2SC[C@@H](C(N)=O)NC(=O)[C@H](Cc2c[nH]c3ccccc23)NC1=O | IC50 [15]: > 1000 nM
inactive | inactive | 0 | – | inactive | 0 | inactive | inactive | 0 | inactive | inactive | 0 | N=C(N)NCCC[C@H]1NC(=O)[C@@H](Cc2ccccc2)NC(=O)[C@H](Cc2cnc[nH]2)NC(=O)c2cc([N+](=O)[O-])ccc2SC[C@@H](C(N)=O)NC(=O)[C@H](Cc2c[nH]c3ccccc23)NC1=O | IC50 [15]: > 10000 nM
– | – | 9 | – | – | 5 | inactive | inactive | 0 | inactive | inactive | 0 | N=C(N)NCCC[C@@H]1NC(=O)[C@H](Cc2ccc(N)cc2)NC(=O)[C@H](Cc2cnc[nH]2)NC(=O)c2cc([N+](=O)[O-])ccc2SC[C@@H](C(N)=O)NC(=O)[C@H](Cc2c[nH]c3ccccc23)NC1=O | –
– | – | 100 | – | – | 100 | – | – | 100 | – | – | 100 | N=C(N)NCCC[C@@H]1NC(=O)[C@@H](Cc2ccccc2)NC(=O)[C@H](Cc2cnc[nH]2)NC(=O)c2cc([N+](=O)[O-])ccc2SC[C@@H](C(N)=O)NC(=O)[C@H](Cc2c[nH]c3ccccc23)NC1=O | –
– | – | > 100 | – | inactive | 0 | inactive | inactive | 0 | – | inactive | 0 | N=C(N)NCCC[C@@H]1NC(=O)[C@@H](Cc2ccc3ccccc3c2)NC(=O)[C@H](Cc2cnc[nH]2)NC(=O)c2cc([N+](=O)[O-])ccc2SC[C@@H](C(N)=O)NC(=O)[C@H](Cc2c[nH]c3ccccc23)NC1=O | –
inactive | inactive | 0 | inactive | inactive | 0 | inactive | inactive | 0 | inactive | inactive | 0 | NCCC[C@@H]1NC(=O)[C@@H](Cc2ccccc2)NC(=O)[C@H](Cc2cnc[nH]2)NC(=O)c2cc([N+](=O)[O-])ccc2SC[C@@H](C(N)=O)NC(=O)[C@H](Cc2c[nH]c3ccccc23)NC1=O | –
